The source made the active and inactive calls. The rule behind the calls is not given here.
How the values were obtained:
[1] = target: Protein cereblon/E3 ubiquitin-protein ligase Mdm2 (Homo sapiens) (UniProt Q00987+Q96SW2); assay: Induction of CRBN-mediated MDM2 degradation in human HeLa cells at 10 uM incubated for 12 hrs by Western blot analysis; type: cell-based
[2] = target: Protein cereblon/Bcl-2-like protein 1 (Homo sapiens) (UniProt Q07817+Q96SW2); assay: Induction of CRBN-mediated Bcl-xl degradation in human HeLa cells at 10 uM incubated for 12 hrs by Western blot analysis; type: cell-based
[3] = target: T1, Protein cereblon/Induced myeloid leukemia cell differentiation protein Mcl-1 (Homo sapiens, UniProt Q07820+Q96SW2); assay: Induction of CRBN-mediated Mcl-1 degradation in human HeLa cells assessed as relative abundance at 10 uM after 12 hrs by Western blot analysis (reference value: 1); type: cell-based
[4] = target: T1, Protein cereblon/Induced myeloid leukemia cell differentiation protein Mcl-1; assay: Induction of CRBN-mediated Mcl-1 degradation in human HeLa cells assessed as relative abundance at 1 uM after 12 hrs by Western blot analysis (reference value: 1); type: cell-based
[5] = target: T2, Protein cereblon/Apoptosis regulator Bcl-2 (Homo sapiens, UniProt P10415+Q96SW2); assay: Induction of CRBN-mediated Bcl-2 degradation in human HeLa cells assessed as relative abundance at 1 uM after 12 hrs by Western blot analysis (reference value: 1); type: cell-based
[6] = target: T1, Protein cereblon/Induced myeloid leukemia cell differentiation protein Mcl-1; assay: Induction of CRBN-mediated Mcl-1 degradation in human HeLa cells after 12 hrs by Western blot analysis; type: cell-based
[7] = target: T1, Protein cereblon/Induced myeloid leukemia cell differentiation protein Mcl-1; assay: Induction of CRBN-mediated Mcl-1 degradation in human HeLa cells assessed as decrease in Mcl-1 level at 1 uM after 12 hrs by Western blot analysis relative to control; type: cell-based; parameters: scale not given: the % may be the effect or the level left
[8] = target: T1, Protein cereblon/Induced myeloid leukemia cell differentiation protein Mcl-1; assay: Induction of CRBN-mediated Mcl-1 degradation in human HeLa cells assessed as Mcl-1 level at 10 uM after 12 hrs by Western blot analysis relative to control; type: cell-based
[9] = target: T2, Protein cereblon/Apoptosis regulator Bcl-2; assay: Induction of CRBN-mediated Bcl-2 degradation in human HeLa cells assessed as relative abundance at 3 uM after 12 hrs by Western blot analysis (reference value: 1); type: cell-based
[10] = target: T1, Protein cereblon/Induced myeloid leukemia cell differentiation protein Mcl-1; assay: Induction of CRBN-mediated Mcl-1 degradation in human HeLa cells assessed as relative abundance at 3 uM after 12 hrs by Western blot analysis (reference value: 1); type: cell-based
[11] = target: T1, Protein cereblon/Induced myeloid leukemia cell differentiation protein Mcl-1; assay: Induction of CRBN-mediated Mcl-1 degradation in human HeLa cells at 10 uM by Western blot analysis; type: cell-based; conditions: TDE = time-dependent effect
[12] = target: T1, Protein cereblon/Induced myeloid leukemia cell differentiation protein Mcl-1; assay: Induction of CRBN-mediated Mcl-1 degradation in human HeLa cells assessed as relative abundance at 10 uM measured at 4 hrs by Western blot analysis (reference value: 1); type: cell-based
Method in brief: (§1)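 HeLa cells in DMEM with 10% FBS, exposed to 10 µM compound over a 0–24 h time course. Mcl-1 and Bcl-2 detected by immunoblot (NP-40 lysis, BCA-equalized SDS-PAGE, PVDF, ECL) and quantified relative to DMSO control; mean ± s.d., n=3 independent samples.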

[13] = target: T1, Protein cereblon/Induced myeloid leukemia cell differentiation protein Mcl-1; assay: Induction of CRBN-mediated Mcl-1 degradation in human HeLa cells assessed as relative abundance at 10 uM measured at 8 hrs by Western blot analysis (reference value: 1); type: cell-based; method in brief: as §1
[14] = target: T2, Protein cereblon/Apoptosis regulator Bcl-2; assay: Induction of CRBN-mediated Bcl-2 degradation in human HeLa cells assessed as relative abundance at 10 uM measured at 20 hrs by Western blot analysis (reference value: 1); type: cell-based; method in brief: as §1
[15] = target: T1, Protein cereblon/Induced myeloid leukemia cell differentiation protein Mcl-1; assay: Induction of CRBN-mediated Mcl-1 degradation in human HeLa cells assessed as relative abundance at 10 uM measured at 20 hrs by Western blot analysis (reference value: 1); type: cell-based; method in brief: as §1
[16] = target: T1, Protein cereblon/Induced myeloid leukemia cell differentiation protein Mcl-1; assay: Induction of CRBN-mediated Mcl-1 degradation in human HeLa cells assessed as relative abundance at 10 uM measured at 24 hrs by Western blot analysis (reference value: 1); type: cell-based; method in brief: as §1
[17] = target: T2, Protein cereblon/Apoptosis regulator Bcl-2; assay: Induction of CRBN-mediated Bcl-2 degradation in human HeLa cells assessed as relative abundance at 10 uM measured at 4 hrs by Western blot analysis (reference value: 1); type: cell-based; method in brief: as §1
[18] = target: T2, Protein cereblon/Apoptosis regulator Bcl-2; assay: Induction of CRBN-mediated Bcl-2 degradation in human HeLa cells assessed as relative abundance at 10 uM measured at 8 hrs by Western blot analysis (reference value: 1); type: cell-based; method in brief: as §1
[19] = target: T2, Protein cereblon/Apoptosis regulator Bcl-2; assay: Induction of CRBN-mediated Bcl-2 degradation in human HeLa cells assessed as relative abundance at 10 uM measured at 16 hrs by Western blot analysis (reference value: 1); type: cell-based; method in brief: as §1
[20] = target: T2, Protein cereblon/Apoptosis regulator Bcl-2; assay: Induction of CRBN-mediated Bcl-2 degradation in human HeLa cells assessed as relative abundance at 10 uM measured at 24 hrs by Western blot analysis (reference value: 1); type: cell-based; method in brief: as §1
[21] = target: T1, Protein cereblon/Induced myeloid leukemia cell differentiation protein Mcl-1; assay: Induction of CRBN-mediated Mcl-1 degradation in human K562 cells incubated for 12 hrs by Western blot analysis; type: cell-based
Method in brief: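 K562 cells kept in RPMI1640 with 10% FBS at 37 °C, 5% CO2. After compound treatment, cells lysed in NP-40 buffer with protease inhibitors. Equal protein run on SDS-PAGE, then immunoblotted; protein levels quantified from the blots.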

[22] = test system: HeLa; assay: Induction of CRBN-mediated tubulin degradation in human HeLa cells at 10 uM incubated for 12 hrs by Western blot analysis; type: cell-based
Method in brief: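 HeLa cells (DMEM, 10% FBS, 37 °C, 5% CO2) treated 12 h with compound (10 µM, or 0–10 µM gradient; time course 0–24 h at 10 µM). Lysis in NP-40 buffer with protease inhibitors, equal protein loaded for SDS-PAGE and immunoblotting. Bands quantified relative to DMSO control. n=3 independent samples.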

[23] = target: T1, Protein cereblon/Induced myeloid leukemia cell differentiation protein Mcl-1; assay: Induction of CRBN-mediated Mcl-1 degradation in human HeLa cells at 10 uM pretreated with proteasome inhibitor MG-132 followed by compound addition by Western blot analysis; type: cell-based
[24] = target: T1, Protein cereblon/Induced myeloid leukemia cell differentiation protein Mcl-1; assay: Induction of CRBN-mediated Mcl-1 degradation in human HeLa cells at 10 uM pretreated with CRBN inhibitor pomalidomide followed by compound addition by Western blot analysis; type: cell-based
[25] = test system: NCI-H23; assay: Cytotoxicity against human H23 cells incubated for 24 hrs by CCK8 assay; type: functional, cell-based
Method in brief: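 H23 cells seeded at 4 × 10^4 per mL in RPMI with 10% FBS, L-glutamine and pen/strep. Treated 24 h at various concentrations or with DMSO vehicle (0.05%). Viability read by CCK8 and normalized against cell-free background and untreated cultures; mean ± s.e.m., n=3.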

[26] = test system: NCI-H23; assay: Cytotoxicity against human H23 cells assessed as effect on PARP cleavage at 0.3 to 10 uM incubated for 12 hrs by Western blot analysis; type: functional, cell-based
Method in brief: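 H23 cells grown in RPMI1640 with 10% FBS at 37°C, 5% CO2, treated 12 h over a concentration gradient. Mcl-1 and PARP cleavage read by immunoblot: NP-40 lysis buffer with protease inhibitors, BCA-normalized SDS-PAGE, PVDF, ECL detection; n=3 independent samples.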

[27] = target: T2, Protein cereblon/Apoptosis regulator Bcl-2; assay: Induction of CRBN-mediated Bcl-2 degradation in human HeLa cells assessed as reduction in Bcl-2 level at 10 uM after 12 hrs by Western blot analysis; type: cell-based

T2 sequence (P10415 whole entry, looked up): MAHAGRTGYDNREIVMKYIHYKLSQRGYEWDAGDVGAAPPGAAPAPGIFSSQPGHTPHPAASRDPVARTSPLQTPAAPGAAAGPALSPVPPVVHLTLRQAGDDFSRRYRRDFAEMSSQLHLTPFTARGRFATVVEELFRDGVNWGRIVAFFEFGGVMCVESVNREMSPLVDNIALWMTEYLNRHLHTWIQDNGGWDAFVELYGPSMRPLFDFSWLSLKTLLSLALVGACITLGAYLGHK
T2 sequence (Q96SW2 whole entry, looked up): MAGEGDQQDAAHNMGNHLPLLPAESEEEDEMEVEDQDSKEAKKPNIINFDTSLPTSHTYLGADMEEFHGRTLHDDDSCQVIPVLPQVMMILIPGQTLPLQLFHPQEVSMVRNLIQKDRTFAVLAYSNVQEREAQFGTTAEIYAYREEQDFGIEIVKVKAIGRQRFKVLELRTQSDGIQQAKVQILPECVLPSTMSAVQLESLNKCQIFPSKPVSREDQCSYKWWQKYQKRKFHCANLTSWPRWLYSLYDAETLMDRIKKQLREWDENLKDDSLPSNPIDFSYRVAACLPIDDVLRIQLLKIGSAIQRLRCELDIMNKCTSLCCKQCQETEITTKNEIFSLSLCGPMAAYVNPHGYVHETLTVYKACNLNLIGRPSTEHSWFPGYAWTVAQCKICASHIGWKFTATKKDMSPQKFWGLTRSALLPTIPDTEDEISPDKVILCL
T1 sequence (Q07820 whole entry, looked up): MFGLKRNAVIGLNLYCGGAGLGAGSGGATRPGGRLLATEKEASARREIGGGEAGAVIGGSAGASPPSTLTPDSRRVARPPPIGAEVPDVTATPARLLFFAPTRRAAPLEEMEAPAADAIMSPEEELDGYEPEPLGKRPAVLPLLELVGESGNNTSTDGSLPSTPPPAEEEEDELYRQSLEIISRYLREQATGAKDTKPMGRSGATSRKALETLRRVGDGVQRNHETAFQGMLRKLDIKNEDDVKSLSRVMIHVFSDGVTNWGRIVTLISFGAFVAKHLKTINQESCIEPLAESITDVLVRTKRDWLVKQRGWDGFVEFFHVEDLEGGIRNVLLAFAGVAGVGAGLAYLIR
T1 sequence (Q96SW2 whole entry, looked up): as the sequence (Q96SW2 whole entry, looked up) above
Protein cereblon/E3 ubiquitin-protein ligase Mdm2 (Homo sapiens), sequence (Q00987 whole entry, looked up): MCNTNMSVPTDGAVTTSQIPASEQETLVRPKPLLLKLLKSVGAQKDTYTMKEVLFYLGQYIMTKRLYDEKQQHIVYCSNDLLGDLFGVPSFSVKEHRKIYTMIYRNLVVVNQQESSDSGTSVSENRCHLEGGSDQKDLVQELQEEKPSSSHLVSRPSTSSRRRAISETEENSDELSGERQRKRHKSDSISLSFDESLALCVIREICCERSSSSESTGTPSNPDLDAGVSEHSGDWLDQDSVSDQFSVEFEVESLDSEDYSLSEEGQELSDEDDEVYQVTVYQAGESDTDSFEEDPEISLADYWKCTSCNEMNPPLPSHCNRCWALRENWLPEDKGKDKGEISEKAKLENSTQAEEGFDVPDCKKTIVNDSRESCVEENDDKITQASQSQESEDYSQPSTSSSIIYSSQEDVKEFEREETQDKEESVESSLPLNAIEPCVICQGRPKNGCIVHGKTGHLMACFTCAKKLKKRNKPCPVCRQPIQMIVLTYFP
Protein cereblon/E3 ubiquitin-protein ligase Mdm2 (Homo sapiens), sequence (Q96SW2 whole entry, looked up): as the sequence (Q96SW2 whole entry, looked up) above
Protein cereblon/Bcl-2-like protein 1 (Homo sapiens), sequence (Q07817 whole entry, looked up): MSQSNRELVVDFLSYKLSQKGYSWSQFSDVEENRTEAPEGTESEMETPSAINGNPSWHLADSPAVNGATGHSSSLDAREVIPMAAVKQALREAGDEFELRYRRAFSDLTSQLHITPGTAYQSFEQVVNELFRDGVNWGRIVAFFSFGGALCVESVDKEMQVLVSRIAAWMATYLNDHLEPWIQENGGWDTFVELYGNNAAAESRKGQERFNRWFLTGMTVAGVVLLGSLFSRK
Protein cereblon/Bcl-2-like protein 1 (Homo sapiens), sequence (Q96SW2 whole entry, looked up): as the sequence (Q96SW2 whole entry, looked up) above

Activity [1]: inactive
Activity [2]: inactive
fold change (FC) [3]: 0.1 to 0.2
fold change (FC) [4]: 0.3
fold change (FC) [5]: 0.9 to 1
Activity [6]: Dose-dependent effect
Activity [7]: 70%
Activity [8]: < 10%
fold change (FC) [9]: 1
fold change (FC) [10]: 0.1
Activity [11]: Tde
fold change (FC) [12]: 1.1
fold change (FC) [13]: 0.7
fold change (FC) [14]: 1
fold change (FC) [15]: 0.8
fold change (FC) [16]: 0.9
fold change (FC) [17]: 1.1
fold change (FC) [18]: 1
fold change (FC) [19]: 1
fold change (FC) [20]: 0.9
Activity [21]: Active
Activity [23]: inactive
Activity [24]: inactive
Activity [27]: inactive
SMILES: O=C(CCCCC(=O)NCCN1C(=O)c2cccc3c(Sc4ccc(Br)cc4)ccc(c23)C1=O)NCCCCCCNc1cccc2c1C(=O)N(C1CCC(=O)NC1=O)C2=O (configuration not stated)
Activity [22]: inactive
Activity [25]: Active
Activity [26]: Active
